Assay results pooled from the literature.
Protocols differ between the studies behind these lines.
Organism: Mycolicibacterium smegmatis
Read-out: microbial growth

`CCCCc1ccc(-c2c[nH]c(N)n2)cc1` gave an MIC of 150 µM (ATCC700084 MC^2155; 48 h).
For `CC(=O)O[C@H]1C[C@@]2(C)[C@@H](C[C@@H](O)[C@H]3[C@@]4(C)CC[C@@H](O)[C@@H](C)[C@@H]4CC[C@@]32C)/C1=C(\CCC=C(C)C)C(=O)O`, the MIC was 50 µg/mL (resazurin; MC^2155; 24 h).
`O=C(Nc1ccccc1)c1cc(-c2csc(Nc3ccc(Cl)cc3)n2)on1` has an MIC of greater than 64 µg/mL (MC2155).
With `CCN[C@@H]1C[C@H](N)[C@@H](O[C@H]2OC(CN)=CC[C@H]2N)[C@H](O)[C@H]1O[C@H]1OC[C@](C)(O)[C@H](NC)[C@H]1O` the MIC was 2 µg/mL (broth dilution; 72 h).
With `CCCCCCCCCCC[C@@H](C[C@@H]1OC(=O)[C@H]1CCCCCC)OC(=O)[C@H](CC(C)C)NC=O` the MIC was 48 µg/mL (resazurin; MC^2155).
`CCOc1ccc(-c2c[nH]c(N)n2)cc1` gave an MIC of 200 µM (ATCC700084 MC^2155; 48 h).
With `C/C(=N\NC(=N)N)c1ccc(-c2ccc(/C(C)=N/Nc3ccccc3Cl)cc2)cc1.Cl` the MIC was 213 µg/mL (MC2155).
`Cc1ccc(Nc2nc(-c3cc(C(=O)Nc4ccccc4)no3)cs2)cc1` gave an MIC of greater than 64 µg/mL (MC2155).
`CO/N=C(\C(=O)N[C@@H]1C(=O)N2C(C(=O)O)=C(COC(C)=O)CS[C@H]12)c1csc(N)n1` gave an MIC of 75 µg/mL (resazurin; MC^2155; 24 h).
`NNC(=O)c1ccncc1` gave an MIC of 32 µg/mL (broth dilution; ATCC700084 MC^2155).
The MIC of `CCCCCC[C@H](CN1CCC(COc2cccc(C(=NOC)c3ccc(Cl)cc3)c2)CC1)OC(N)=O` is reported as 6.5 µg/mL (agar dilution).
With `CC[C@H]1OC(=O)[C@H](C)[C@@H](O[C@H]2C[C@@](C)(OC)[C@@H](O)[C@H](C)O2)[C@H](C)[C@@H](O[C@@H]2O[C@H](C)C[C@H](N(C)C)[C@H]2O)[C@](C)(OC)C[C@@H](C)C(=O)[C@H](C)[C@@H](O)[C@]1(C)O` the MIC was 0.36 µg/mL (resazurin; MC^2155; 24 h).
The MIC of `Cc1ccc(Nc2nc(-c3cc(C(=O)Nc4ccsc4)no3)cs2)cc1` is reported as greater than 64 µg/mL (MC2155).
With `CO[C@H]1/C=C/O[C@@]2(C)Oc3c(C)c(O)c4c(O)c(c(/C=N/N5CCN(C)CC5)c(O)c4c3C2=O)NC(=O)/C(C)=C\C=C\[C@H](C)[C@H](O)[C@@H](C)[C@@H](O)[C@@H](C)[C@H](OC(C)=O)[C@@H]1C` the MIC was 8 µg/mL (broth dilution; ATCC700084 MC^2155).
With `NC[C@@H]1O[C@H](O[C@H]2[C@@H](O)[C@H](O[C@@H]3[C@@H](O)[C@H](N)C[C@H](N)[C@H]3O[C@H]3O[C@H](CO)[C@@H](O)[C@H](O)[C@H]3N)O[C@@H]2CO)[C@H](N)[C@@H](O)[C@@H]1O` the MIC was 0.5 µg/mL (broth dilution; 72 h).
`CCCOc1ccc(-c2c[nH]c(N)n2)cc1` has an MIC of 100 µM (ATCC700084 MC^2155; 48 h).
`CO[C@H]1/C=C/O[C@@]2(C)Oc3c(C)c(O)c4c(O)c(c(/C=N/N5CCN(C)CC5)c(O)c4c3C2=O)NC(=O)/C(C)=C\C=C\[C@H](C)[C@H](O)[C@@H](C)[C@@H](O)[C@@H](C)[C@H](OC(C)=O)[C@@H]1C` gave an MIC of 0.8 µg/mL (resazurin; MC^2155; 24 h).
